The values that follow come from publication PMC4301737 (Journal of molecular biology, 2009).

Molecules are shown by their SMILES. Like-named read-outs stand apart in the source and are kept apart here.

As usually defined, the Kd is the constant that tells how readily two partners part at equilibrium.

Test [1] relates to BpeGReg. In words: Ligand binding kinetics and affinity of BpeGReg. The note with it: 25°C, 100 mM NaPi, pH 7.5. Details: species or system Bordetella pertussis. The method in brief:
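His-tagged protein purified by Co2+-affinity, used at 2–5 µM. O2 kon by flash photolysis at 436 or 414 nm with 64–1024 µM O2. O2 koff by stopped-flow at 436 nm, oxy protein mixed with 1 mM dithionite. CO kon by photolysis at 419 nm with 30–480 µM CO. CO koff: 3.5 µM CO-bound protein (20 µM CO) displaced by 500 µM NO at 423 nm. NO kon by photolysis at 435 nm with 15–60 µM NO. Rates taken from linear kobs-versus-ligand plots over ≥4 concentrations.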

The target of another test is HemAT-Bs. The settings on record: ref Zhang et al.[22], cited from earlier work.
Test [2] addresses sperm-whale myoglobin (SWMb). The settings on record: ref Springer et al.[23], cited from earlier work.
The subject of test [3] is BpeGReg. The test is described as follows: Enzymatic diguanylate cyclase assay. The format is biochemical, Bordetella pertussis.

As to `[C-]#[O+]` [CO, carbon-monoxide], the CO koff in the test with BpeGReg [1] is 0.056 s⁻¹; with HemAT-Bs, 0.067 s⁻¹; in test [2] it was 0.019 s⁻¹. The Kd is 200 nM on HemAT-Bs (read-out: CO Kd) and 37 nM in test [2] (read-out: CO Kd).
On to `O=O` [O2, oxygen], for which the O2 koff in the test with BpeGReg [1] is 4.5 s⁻¹; in test [2] it was 15 s⁻¹. Moreover, the Kd on BpeGReg [1] (read-out: O2 Kd) is 640 nM; in test [2] (read-out: O2 Kd), 880 nM. In addition, the “drop in activity in the absence of O2” value in the test with BpeGReg [3] (5 µM BpeGReg in air (Fe(II)O2) vs anaerobic (Fe(II)), 500 µM GTP, PDE-coupled) is recorded as 13 fold. Moreover, the “rate of O2-bound BpeGReg relative to unliganded ferrous form” value in the test on BpeGReg [3] (PDE-coupled assay) turned out to be 10 times. For the same compound, the “initial rate of c-di-GMP production by O2-bound BpeGReg” value in the test with BpeGReg [3] (PDE-coupled assay, 500 µM GTP) is 2.5 min⁻¹. For the same compound, the “c-di-GMP production by liganded state of BpeGReg” value with BpeGReg [3] (compared to the unliganded, CO- and NO-bound forms, HPLC-MS and TLC) is given as “highest amount of c-di-GMP per mole of protein”.
`Nc1nc2c(ncn2[C@@H]2O[C@@H]3COP(=O)(O)O[C@H]4[C@@H](O)[C@H](n5cnc6c(=O)[nH]c(N)nc65)O[C@@H]4COP(=O)(O)O[C@H]3[C@H]2O)c(=O)[nH]1` [c-di-GMP, bis-(3’–5’)-cyclic diguanosine monophosphate]: the “effect on BpeGReg-catalyzed reaction” value with BpeGReg [3] (20 µM c-di-GMP added at start, 1 µM oxy-BpeGReg, 500 µM GTP) is “strongly inhibited”.
